Measured values reported in ChEMBL document CHEMBL1153429, “Structure-based virtual screening of Src kinase inhibitors” (Bioorg Med Chem, 2009).
pIC50: −log10 of the molar value. Activity calls are given as the source filed them. The rule behind the calls is not given here.

What was measured:
[1] = biological target: T1, Proto-oncogene tyrosine-protein kinase Src (Homo sapiens, UniProt P12931)
[2] = biological target: T1, Proto-oncogene tyrosine-protein kinase Src; assay: Inhibition of Src kinase at 10 uM
Procedure, shortened: (§1)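 Kinase reaction with ATP and specific substrate, incubated 1 h at room temperature with test compound (1% DMSO final). Protease solution then added, followed by stabilizer. Read-out by […] at 485/530 nm.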

A-431 [3] = assay: Inhibition of ERK phosphorylation in human A431 cells at 0.1 uM after 6 hrs by Western blot analysis; type: cell-based
Procedure, shortened: (§2)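 PC3 or A431 cells grown 48 h in 6 cm dishes, then exposed to 0.1 µM compound for varying times. Lysed on ice in Tris pH 7.5/NaCl/EDTA/Triton X-100/DTT/PMSF/glycerol with protease inhibitors, then spun. Protein measured by dye-binding assay. Run on 10% SDS-PAGE, blotted to PVDF, blocked 1 h in 5% milk, and probed for phospho and total ERK and p90RSK.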

[4] = biological target: Ribosomal protein S6 kinase alpha-1 (Homo sapiens) (UniProt Q15418); assay: Inhibition of p90RSK phosphorylation in human A431 cells at 0.1 uM by Western blot analysis; type: cell-based; details: A-431, TDE = time-dependent effect
Procedure, shortened: as §2

Rattus norvegicus = assay: Cmax in Sprague-Dawley rat plasma at 10 mg/kg, iv and po; type: ADME, organism-based; design: dose 10 mg/kg, route oral; details: in vivo
[5] = biological target: Ribosomal protein S6 kinase alpha-1 (Homo sapiens) (UniProt Q15418); assay: Inhibition of p90RSK phosphorylation in human PC3 cells at 0.1 uM by Western blot analysis; type: cell-based; details: PC-3, TDE = time-dependent effect
Procedure, shortened: as §2

[6] = Tmax in Sprague-Dawley rat at 5 mg/kg, iv; type: ADME, organism-based; design: dose 5 mg/kg, route intravenous; details: in vivo
Procedure, shortened: (§3)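 Single dose in Sprague–Dawley rats, iv or po. Rats fasted overnight before oral dosing and fed about 2 h after it; no fasting for iv. Approx. 0.3 mL blood drawn from the tail vein into heparin tubes at various times, then centrifuged to plasma and held at −80 °C. Compound measured by LCMS. t1/2 = 0.693/Ke; AUC by linear trapezoidal rule to 5 h plus extrapolation.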

[7] = Tmax in Sprague-Dawley rat plasma at 10 mg/kg, iv and po; type: ADME, organism-based; design: dose 10 mg/kg, route oral
[8] = biological target: Ribosomal protein S6 kinase alpha-1 (Homo sapiens) (UniProt Q15418); assay: Inhibition of p90RSK phosphorylation in human A431 cells at 0.1 uM after 6 hrs by Western blot analysis; type: cell-based; details: A-431
Procedure, shortened: as §2

[9] = Half life in Sprague-Dawley rat at 5 mg/kg, iv; type: ADME, organism-based; design: dose 5 mg/kg, route intravenous; details: in vivo
Procedure, shortened: as §3

[10] = Cmax in Sprague-Dawley rat at 10 mg/kg, po; type: ADME, organism-based; design: dose 10 mg/kg, route oral; details: in vivo
Procedure, shortened: as §3

[11] = Tmax in Sprague-Dawley rat at 10 mg/kg, po; type: ADME, organism-based; design: dose 10 mg/kg, route oral; details: in vivo
Procedure, shortened: as §3

A-431 [12] = assay: Inhibition of EGF-stimulated tyrosine phosphorylation in human A431 cells
PC-3 [13] = assay: Inhibition of ERK phosphorylation in human PC3 cells at 0.1 uM by Western blot analysis; type: cell-based; details: TDE = time-dependent effect
Procedure, shortened: as §2

SK-BR-3 = assay: Antiproliferative activity against human SKBR3 cells expressing HER2 at < 10 uM after 72 hrs by SRB assay; type: functional, cell-based
Procedure, shortened: (§4)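 Cells seeded at 10,000–15,000 per well and held at 37 °C, 5% CO2. After 24 h compound added across a concentration range for 72 h. Cells then fixed with cold 10% TCA and stained with sulforhodamine B (0.4% in 1% acetic acid). Dye solubilized in 10 mM Tris base and absorbance read. GI50 from [(Ti−Tz)/(C−Tz)]×100 = 50. PC3 and SK-BR3 grown in RPMI 1640 with 10% FBS; A431 and MCF-7 in DMEM with 10% FBS.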

[14] = AUC in Sprague-Dawley rat at 5 mg/kg, iv; type: ADME, organism-based; design: dose 5 mg/kg, route intravenous; details: plasma
Procedure, shortened: as §3

[15] = Half life in Sprague-Dawley rat at 10 mg/kg, po; type: ADME, organism-based; design: dose 10 mg/kg, route oral; details: in vivo
Procedure, shortened: as §3

[16] = biological target: Ribosomal protein S6 kinase alpha-1 (Homo sapiens) (UniProt Q15418); assay: Inhibition of p90RSK phosphorylation in human PC3 cells at 0.1 uM after 6 hrs by Western blot analysis; type: cell-based; details: PC-3
Procedure, shortened: as §2

[17] = AUC in Sprague-Dawley rat at 10 mg/kg, po; type: ADME, organism-based; design: dose 10 mg/kg, route oral; details: plasma
Procedure, shortened: as §3

PC-3 [18] = assay: Antiproliferative activity against human PC3 cells after 72 hrs by SRB assay; type: functional, cell-based
Procedure, shortened: as §4

[19] = Cmax in Sprague-Dawley rat at 5 mg/kg, iv; type: ADME, organism-based; design: dose 5 mg/kg, route intravenous; details: in vivo
Procedure, shortened: as §3

PC-3 [20] = assay: Inhibition of ERK phosphorylation in human PC3 cells at 0.1 uM after 6 hrs by Western blot analysis; type: cell-based
Procedure, shortened: as §2

A-431 [21] = assay: Antiproliferative activity against human A431 cells after 72 hrs by SRB assay; type: functional, cell-based
Procedure, shortened: as §4

[22] = biological target: Epidermal growth factor receptor (Homo sapiens, UniProt P00533)
MCF7 = assay: Antiproliferative activity against human MCF7 cells at < 10 uM after 72 hrs by SRB assay; type: functional, cell-based
Procedure, shortened: as §4

[23] = Oral bioavailability in Sprague-Dawley rat at 10 mg/kg, po; type: ADME, organism-based; details: in vivo
Procedure, shortened: as §3

A-431 [24] = assay: Inhibition of ERK phosphorylation in human A431 cells at 0.1 uM by Western blot analysis; type: cell-based; details: TDE = time-dependent effect
Procedure, shortened: as §2

[25] = biological target: Vascular endothelial growth factor receptor 2 (Homo sapiens) (UniProt P35968); assay: Inhibition of VEGFR2 at 10 uM
Procedure, shortened: as §1

Sequence of Ribosomal protein S6 kinase alpha-1 (Homo sapiens) (Q15418 whole entry): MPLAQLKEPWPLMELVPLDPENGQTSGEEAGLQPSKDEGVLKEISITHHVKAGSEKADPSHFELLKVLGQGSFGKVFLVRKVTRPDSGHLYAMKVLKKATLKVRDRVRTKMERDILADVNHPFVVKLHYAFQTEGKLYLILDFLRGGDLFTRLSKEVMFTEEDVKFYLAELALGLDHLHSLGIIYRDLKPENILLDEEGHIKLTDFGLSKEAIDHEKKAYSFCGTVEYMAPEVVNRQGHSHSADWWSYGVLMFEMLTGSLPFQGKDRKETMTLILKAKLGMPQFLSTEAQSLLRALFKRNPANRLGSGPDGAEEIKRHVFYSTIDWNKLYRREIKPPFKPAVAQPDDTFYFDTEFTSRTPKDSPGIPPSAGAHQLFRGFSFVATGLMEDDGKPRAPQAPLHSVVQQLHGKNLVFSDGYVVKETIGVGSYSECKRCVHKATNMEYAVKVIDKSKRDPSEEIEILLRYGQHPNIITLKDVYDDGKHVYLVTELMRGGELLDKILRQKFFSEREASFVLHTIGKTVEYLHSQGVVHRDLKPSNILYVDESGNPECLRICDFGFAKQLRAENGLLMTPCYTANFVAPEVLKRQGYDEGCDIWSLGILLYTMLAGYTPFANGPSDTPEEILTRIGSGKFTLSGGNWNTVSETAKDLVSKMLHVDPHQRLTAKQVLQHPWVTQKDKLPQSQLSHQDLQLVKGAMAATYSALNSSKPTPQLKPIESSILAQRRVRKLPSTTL
T1 sequence (P12931 2-536 limits assumed): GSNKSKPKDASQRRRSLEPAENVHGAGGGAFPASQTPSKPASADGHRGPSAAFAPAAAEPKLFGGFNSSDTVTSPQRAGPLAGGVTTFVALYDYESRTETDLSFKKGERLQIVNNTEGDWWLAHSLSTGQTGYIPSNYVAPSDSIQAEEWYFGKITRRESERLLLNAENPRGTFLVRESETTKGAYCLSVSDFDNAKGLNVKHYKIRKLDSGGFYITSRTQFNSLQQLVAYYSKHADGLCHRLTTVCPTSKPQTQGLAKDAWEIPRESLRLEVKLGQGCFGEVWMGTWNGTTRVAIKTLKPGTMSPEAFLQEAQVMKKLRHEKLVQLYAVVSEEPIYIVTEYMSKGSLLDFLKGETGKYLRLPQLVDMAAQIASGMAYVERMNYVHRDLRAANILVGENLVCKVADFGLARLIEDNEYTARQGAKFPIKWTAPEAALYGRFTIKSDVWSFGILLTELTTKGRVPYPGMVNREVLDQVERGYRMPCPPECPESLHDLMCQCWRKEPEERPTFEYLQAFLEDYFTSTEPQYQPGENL
Sequence of Epidermal growth factor receptor (P00533 whole entry): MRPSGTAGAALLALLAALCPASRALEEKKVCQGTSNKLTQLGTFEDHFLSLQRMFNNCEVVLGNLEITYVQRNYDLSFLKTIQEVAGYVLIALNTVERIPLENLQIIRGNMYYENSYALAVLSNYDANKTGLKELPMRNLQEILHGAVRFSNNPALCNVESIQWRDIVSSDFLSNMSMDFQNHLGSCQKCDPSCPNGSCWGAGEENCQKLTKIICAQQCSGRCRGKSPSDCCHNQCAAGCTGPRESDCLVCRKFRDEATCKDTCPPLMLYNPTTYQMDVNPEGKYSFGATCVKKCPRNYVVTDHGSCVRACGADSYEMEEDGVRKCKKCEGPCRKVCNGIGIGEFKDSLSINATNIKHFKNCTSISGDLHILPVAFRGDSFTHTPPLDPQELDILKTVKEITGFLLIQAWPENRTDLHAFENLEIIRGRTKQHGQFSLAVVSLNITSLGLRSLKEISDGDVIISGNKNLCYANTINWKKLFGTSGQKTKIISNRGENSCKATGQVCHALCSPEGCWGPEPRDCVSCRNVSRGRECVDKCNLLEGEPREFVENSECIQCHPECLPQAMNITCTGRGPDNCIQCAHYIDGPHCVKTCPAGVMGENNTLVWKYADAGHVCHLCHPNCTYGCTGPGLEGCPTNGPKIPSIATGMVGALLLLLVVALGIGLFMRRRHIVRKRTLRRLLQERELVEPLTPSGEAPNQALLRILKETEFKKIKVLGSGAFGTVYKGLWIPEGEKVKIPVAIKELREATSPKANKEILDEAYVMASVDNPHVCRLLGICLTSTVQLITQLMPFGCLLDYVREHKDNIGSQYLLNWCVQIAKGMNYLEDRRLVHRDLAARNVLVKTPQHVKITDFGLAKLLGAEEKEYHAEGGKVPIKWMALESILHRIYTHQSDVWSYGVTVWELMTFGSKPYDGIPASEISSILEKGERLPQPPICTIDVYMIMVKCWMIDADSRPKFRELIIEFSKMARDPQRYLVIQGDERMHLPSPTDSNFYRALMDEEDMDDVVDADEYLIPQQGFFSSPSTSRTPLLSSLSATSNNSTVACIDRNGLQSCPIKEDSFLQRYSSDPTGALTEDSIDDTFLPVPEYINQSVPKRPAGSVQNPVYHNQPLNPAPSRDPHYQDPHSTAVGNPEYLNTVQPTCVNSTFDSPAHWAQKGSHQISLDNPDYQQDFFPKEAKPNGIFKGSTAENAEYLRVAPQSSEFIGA
Sequence of Vascular endothelial growth factor receptor 2 (Homo sapiens) (P35968 whole entry): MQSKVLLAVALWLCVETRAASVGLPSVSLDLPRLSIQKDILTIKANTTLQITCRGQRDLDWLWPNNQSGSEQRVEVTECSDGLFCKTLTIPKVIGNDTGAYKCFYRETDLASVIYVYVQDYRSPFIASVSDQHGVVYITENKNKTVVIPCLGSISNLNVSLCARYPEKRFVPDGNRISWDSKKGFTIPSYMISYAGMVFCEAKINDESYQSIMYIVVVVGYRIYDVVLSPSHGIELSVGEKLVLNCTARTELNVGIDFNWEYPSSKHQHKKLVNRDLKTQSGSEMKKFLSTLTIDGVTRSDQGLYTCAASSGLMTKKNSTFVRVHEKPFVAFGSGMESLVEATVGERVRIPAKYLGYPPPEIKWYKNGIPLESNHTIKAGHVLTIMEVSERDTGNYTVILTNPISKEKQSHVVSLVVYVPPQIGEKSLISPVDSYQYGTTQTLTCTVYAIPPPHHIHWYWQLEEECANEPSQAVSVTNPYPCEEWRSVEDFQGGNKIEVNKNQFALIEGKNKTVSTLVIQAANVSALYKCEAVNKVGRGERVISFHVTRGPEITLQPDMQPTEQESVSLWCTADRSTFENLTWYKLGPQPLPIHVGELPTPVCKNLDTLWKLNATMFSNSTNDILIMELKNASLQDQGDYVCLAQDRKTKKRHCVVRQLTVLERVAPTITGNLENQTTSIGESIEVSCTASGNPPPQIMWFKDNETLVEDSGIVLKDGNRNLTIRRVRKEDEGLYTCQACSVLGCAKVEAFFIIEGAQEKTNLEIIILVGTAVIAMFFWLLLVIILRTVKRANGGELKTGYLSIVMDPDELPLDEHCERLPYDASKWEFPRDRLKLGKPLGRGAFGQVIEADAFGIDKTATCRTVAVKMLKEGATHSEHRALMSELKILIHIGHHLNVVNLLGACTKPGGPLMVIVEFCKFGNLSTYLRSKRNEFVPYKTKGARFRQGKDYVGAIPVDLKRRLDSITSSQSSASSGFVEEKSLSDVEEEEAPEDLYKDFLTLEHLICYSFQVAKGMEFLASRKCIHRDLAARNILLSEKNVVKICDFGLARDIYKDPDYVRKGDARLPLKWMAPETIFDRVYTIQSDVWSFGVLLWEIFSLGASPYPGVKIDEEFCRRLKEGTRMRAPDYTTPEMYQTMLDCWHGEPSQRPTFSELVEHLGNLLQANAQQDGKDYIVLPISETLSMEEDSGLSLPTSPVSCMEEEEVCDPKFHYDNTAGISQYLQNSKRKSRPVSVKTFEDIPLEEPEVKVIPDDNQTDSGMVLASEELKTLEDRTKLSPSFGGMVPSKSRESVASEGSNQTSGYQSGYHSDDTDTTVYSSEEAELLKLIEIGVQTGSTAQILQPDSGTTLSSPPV

In the case of `COCCOc1cc2ncnc(Nc3ccc(F)c(Cl)c3)c2cc1NC(=O)[C@@H]1CCCN1`, the pIC50 [1] was 6.52 and the Activity [2] was “Active”.

With `C=CC(=O)Nc1cc2c(Nc3cc(OC)c(Cl)cc3OC)ncnc2cc1OCC1CCN(C)CC1` the Activity [2] was “Active”.

In the case of `COCCOc1cc2ncnc(Nc3c(Cl)ccc4c3OCO4)c2cc1NC(=O)[C@@H]1CCCN1`, the Activity (A-431 [3]) was “Active”, the Activity [4] was “tde” and the Cmax (Rattus norvegicus) was 400 nM. For the same molecule, the Activity [5] was “tde”, the Tmax [6] was 4.8 min and the Tmax [7] was 1 h. For the same molecule, the Activity [8] was “Active”, the pIC50 [1] was 7.05 and the half-life [9] was 6.1 h. For the same molecule, the Cmax [10] was 120 nM, the Tmax [11] was 4 h and the pIC50 (A-431 [12]) was 6.11. The Activity (PC-3 [13]) was “tde”, the Activity (SK-BR-3) was “inactive” and the AUC [14] was 2400 ng·h/mL. The half-life [15] was 5.4 h, the Activity [16] was “Active” and the AUC [17] was 1240 ng·h/mL. For the same molecule, the Activity (PC-3 [18]) was “Dose-dependent effect”, the Cmax [19] was 2010 nM and the Activity (PC-3 [20]) was “Active”. The Activity (A-431 [21]) was “Dose-dependent effect”, the pIC50 [22] was 5.15 and the Activity (MCF7) was “inactive”. The bioavailability [23] was 20.4%, the Activity (A-431 [24]) was “tde” and the Activity [25] was “inactive”.

In the case of `CCN1CCN(Cc2ccc(-c3cc4c(N[C@@H](C)c5ccccc5)ncnc4[nH]3)cc2)CC1`, the Activity [2] was “Active”.

In the case of `CN(C)CCC(=O)Nc1cc2c(Nc3ccc(F)c(Cl)c3)ncnc2cc1OCCCN1CCOCC1`, the Activity [2] was “Active”.
